# Measurements published in ChEMBL document CHEMBL3085623, “Oridonin ring A-based diverse constructions of enone functionality: identification of novel dienone analogues effective for highly aggressive breast cancer by inducing apoptosis” (J Med Chem, 2013).
# pIC50: −log10 of the molar value. Activity calls are given as the source filed them. The rule behind the calls is not given here.
# What was measured:
# MDA-MB-231 [1] = experiment: Induction of apoptosis in human MDA-MB-231 cells after 24 hrs using FITC-annexin V and propidium iodide staining by flow cytometry; format: functional, cell-based
# Mus musculus = experiment: Toxicity in human MDA-MB-231 cells xenografted nude mouse assessed as change body weight at 5 mg/kg, ip administered 5 days per week for 10 days; format: organism-based; parameters: dose 5 mg/kg, route intraperitoneal; details: in vivo
# Summary of the method: (§1)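 Female nude mice, 4–6 weeks old, kept in a barrier unit on a 12 h light-dark cycle. Each mouse received 2.5 × 10^6 freshly harvested MDA-MB-231 cells in 100 μL PBS into the 3rd mammary fat pad. Mice were randomized into 3 groups. Once tumors reached 200 mm3, dosing was 5 mg/kg ip, 5 days/week for 10 days, in 50% DMSO/50% PEG. Tumor volume (0.5 × L × W2) and body weight were measured daily. One-way ANOVA.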
# MDA-MB-231 [2] = experiment: Antitumor activity against human MDA-MB-231 cells xenografted in nude mouse assessed as inhibition of tumor growth at 5 mg/kg, ip administered 5 days per week for 10 days; format: functional, organism-based; parameters: dose 5 mg/kg; summary of the method: as §1
# MDA-MB-231 [3] = experiment: Induction of apoptosis in human MDA-MB-231 cells assessed as caspase3 activation after 48 hrs by Western blot analysis; format: functional, cell-based
# Summary of the method: (§2)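 MDA-MB-231 cells treated 48 h with DMSO or compound. Lysates quantified by Bradford; 30 μg protein run on SDS-PAGE and transferred to PVDF. Blocked in 5% milk, then probed overnight: anti-Bcl-2 1:200, Bax 1:1000, PARP 1:10000, NF-κB p65 1:2000, caspase-3 1:1000, β-actin 1:20000. ECL detection.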
# MDA-MB-231 [4] = experiment: Induction of apoptosis in human MDA-MB-231 cells assessed as PARP cleavage after 48 hrs by Western blot analysis; format: functional, cell-based; summary of the method: as §2
# MDA-MB-231 [5] = experiment: Induction of apoptosis in human MDA-MB-231 cells assessed as downregulation of p65 NF-kappaB level at 2.5 to 10 uM after 48 hrs by Western blot analysis; format: functional, cell-based; summary of the method: as §2
# MDA-MB-231 [6] = experiment: Induction of apoptosis in human MDA-MB-231 cells assessed as upregulation of Bax level at 2.5 to 10 uM after 48 hrs by Western blot analysis; format: functional, cell-based; summary of the method: as §2
# MDA-MB-231 [7] = experiment: Induction of apoptosis in human MDA-MB-231 cells assessed as downregulation of Bcl2 level at 2.5 to 10 uM after 48 hrs by Western blot analysis; format: functional, cell-based; summary of the method: as §2
# MDA-MB-231 [8] = experiment: Induction of apoptosis in human MDA-MB-231 cells assessed as live cells at 10 uM after 24 hrs using FITC-annexin V and propidium iodide staining by flow cytometry (reference value: 83.45 to 89.30 %); format: functional
# MDA-MB-231 [9] = experiment: Induction of apoptosis in human MDA-MB-231 cells assessed as late apoptotic cells at 10 uM after 24 hrs using FITC-annexin V and propidium iodide staining by flow cytometry (reference value: 5.5 to 11.0 %); format: functional
# MDA-MB-231 [10] = experiment: Induction of apoptosis in human MDA-MB-231 cells assessed as early apoptotic cells at 10 uM after 24 hrs using FITC-annexin V and propidium iodide staining by flow cytometry (reference value: 4.55 to 4.85 %); format: functional
# MDA-MB-231 [11] = experiment: Induction of apoptosis in human MDA-MB-231 cells assessed as dead cells at 10 uM after 24 hrs using FITC-annexin V and propidium iodide staining by flow cytometry (reference value: 0.3 to 1.00 %); format: functional
# MDA-MB-231 [12] = experiment: Induction of apoptosis in human MDA-MB-231 cells assessed as live cells at 5 uM after 24 hrs using FITC-annexin V and propidium iodide staining by flow cytometry (reference value: 83.45 to 89.30 %); format: functional
# MDA-MB-231 [13] = experiment: Induction of apoptosis in human MDA-MB-231 cells assessed as early apoptotic cells at 5 uM after 24 hrs using FITC-annexin V and propidium iodide staining by flow cytometry (reference value: 4.55 to 4.85 %); format: functional
# MDA-MB-231 [14] = experiment: Induction of apoptosis in human MDA-MB-231 cells assessed as late apoptotic cells at 5 uM after 24 hrs using FITC-annexin V and propidium iodide staining by flow cytometry (reference value: 5.5 to 11.0 %); format: functional
# MDA-MB-231 [15] = experiment: Induction of apoptosis in human MDA-MB-231 cells assessed as dead cells at 5 uM after 24 hrs using FITC-annexin V and propidium iodide staining by flow cytometry (reference value: 0.3 to 1.00 %); format: functional
# MDA-MB-231 [16] = experiment: Induction of apoptosis in human MDA-MB-231 cells assessed as live cells at 1 uM after 24 hrs using FITC-annexin V and propidium iodide staining by flow cytometry (reference value: 83.45 to 89.30 %); format: functional
# MDA-MB-231 [17] = experiment: Induction of apoptosis in human MDA-MB-231 cells assessed as early apoptotic cells at 1 uM after 24 hrs using FITC-annexin V and propidium iodide staining by flow cytometry (reference value: 4.55 to 4.85 %); format: functional
# MDA-MB-231 [18] = experiment: Induction of apoptosis in human MDA-MB-231 cells assessed as late apoptotic cells at 1 uM after 24 hrs using FITC-annexin V and propidium iodide staining by flow cytometry (reference value: 5.5 to 11.0 %); format: functional
# MDA-MB-231 [19] = experiment: Inhibition of colony formation of human MDA-MB-231 cells at 0.625 to 10 uM after 2 weeks by crystal violet staining-based GelCount method; format: functional, cell-based
# Summary of the method: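 MDA-MB-231 cells seeded at 800/well and left 24 h. Then treated with 0.625–10 μM compound or DMSO, medium with compound renewed every 72 h for two weeks. Stained with 0.01% crystal violet for 10 min after PBS washes. Whole-well density quantified on GelCount. Triplicate; SD; one-way ANOVA.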
# MDA-MB-231 [20] = experiment: Antiproliferative activity against human MDA-MB-231 cells after 48 hrs by MTT assay; format: functional, cell-based; details: MDA-MB-231, 48 h
# Summary of the method: (§3)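 Seeded at 1 × 10^4 cells/well, then exposed to DMSO or compound at 0.01, 0.1, 1, 5, 10 and 100 μM for 48 h. MTT (5 mg/mL in PBS) added for a further 4 h, formazan dissolved in DMSO, OD read at 550 nm. Quadruplicate wells per concentration. IC50 from curve fitting; mean ± SE of three independent experiments.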
# MCF7 = experiment: Antiproliferative activity against human MCF7 cells after 48 hrs by MTT assay; format: functional, cell-based; details: MCF7, 48 h; summary of the method: as §3
# MDA-MB-231 [21] = experiment: Induction of apoptosis in human MDA-MB-231 cells assessed as dead cells at 1 uM after 24 hrs using FITC-annexin V and propidium iodide staining by flow cytometry (reference value: 0.3 to 1.00 %); format: functional
# cells = details: Homo sapiens, NCI/ADR-RES, 48 h
# HMEC = experiment: Growth inhibition of human HMEC cells after 24 hrs
# MDA-MB-231 [22] = experiment: Induction of apoptosis in human MDA-MB-231 cells assessed as caspase3 cleavage at 10 to 30 uM after 48 hrs by Western blot analysis; format: functional, cell-based; summary of the method: as §2
# MDA-MB-231 [23] = experiment: Induction of apoptosis in human MDA-MB-231 cells assessed as upregulation of Bax level at 10 to 30 uM after 48 hrs by Western blot analysis; format: functional, cell-based; summary of the method: as §2
# MDA-MB-231 [24] = experiment: Induction of apoptosis in human MDA-MB-231 cells assessed as upregulation of cleaved PARP level at 10 to 30 uM after 48 hrs by Western blot analysis; format: functional, cell-based; summary of the method: as §2
# MDA-MB-231 [25] = experiment: Induction of apoptosis in human MDA-MB-231 cells assessed as downregulation of PARP level at 10 to 30 uM after 48 hrs by Western blot analysis; format: functional, cell-based; summary of the method: as §2
# MDA-MB-231 [26] = experiment: Induction of apoptosis in human MDA-MB-231 cells assessed as downregulation of p65 NF-kappaB level at 10 to 30 uM after 48 hrs by Western blot analysis; format: functional, cell-based; summary of the method: as §2
# MDA-MB-231 [27] = experiment: Induction of apoptosis in human MDA-MB-231 cells assessed as downregulation of Bcl2 level at 10 to 30 uM after 48 hrs by Western blot analysis; format: functional, cell-based; summary of the method: as §2
smiles,measurement,setting,value
C=C1C(=O)[C@@]23[C@@H]4OC(C)(C)O[C@]25OC[C@]2(C=CC(=O)C(C)(C)[C@H]2[C@@H]5O)[C@@H]3CC[C@@H]14,Activity,MDA-MB-231 [1],Dose-dependent effect
same,Activity,Mus musculus,Non-toxic
same,TGI,MDA-MB-231 [2],Active
same,Activity,MDA-MB-231 [3],Dose-dependent effect
same,Activity,MDA-MB-231 [4],Dose-dependent effect
same,Activity,MDA-MB-231 [5],Active
same,Activity,MDA-MB-231 [6],Active
same,Activity,MDA-MB-231 [7],Active
same,Activity,MDA-MB-231 [8],52.3%
same,Activity,MDA-MB-231 [9],39.1%
same,Activity,MDA-MB-231 [10],8.3%
same,Activity,MDA-MB-231 [11],0.3%
same,Activity,MDA-MB-231 [12],73%
same,Activity,MDA-MB-231 [13],10.15%
same,Activity,MDA-MB-231 [14],16.55%
same,Activity,MDA-MB-231 [15],0.3%
same,Activity,MDA-MB-231 [16],83.05%
same,Activity,MDA-MB-231 [17],5.05%
same,Activity,MDA-MB-231 [18],11.35%
same,inhibition,MDA-MB-231 [19],Active
same,pIC50,MDA-MB-231 [20],5.25
same,pIC50,MCF7,6.01
same,Activity,MDA-MB-231 [21],0.55%
same,pIC50,cells,5.22
same,pIC50,HMEC,4.99
C=C1C(=O)[C@]23[C@H](O)[C@H]1CC[C@H]2[C@@]12CO[C@]3(O)[C@@H](O)[C@@H]1C(C)(C)CC[C@@H]2O [ORIDONIN],Activity,MDA-MB-231 [22],inactive
same,Activity,MDA-MB-231 [23],Active
same,Activity,MDA-MB-231 [24],Active
same,Activity,MDA-MB-231 [25],Active
same,Activity,MDA-MB-231 [26],Active
same,Activity,MDA-MB-231 [27],Active
same,pIC50,MDA-MB-231 [20],4.55
same,pIC50,MCF7,5.36
same,pIC50,cells,< 4.52
same,pIC50,HMEC,5.25
C=C1C(=O)[C@@]23[C@@H]4OC(C)(C)O[C@]25OC[C@]2(C(=O)C=CC(C)(C)[C@H]2[C@@H]5O)[C@@H]3CC[C@@H]14,pIC50,MDA-MB-231 [20],5.46
same,pIC50,MCF7,6.25
same,pIC50,HMEC,5.29
C=C1C(=O)[C@@]23[C@@H]4OC(C)(C)O[C@]25OC[C@]2(C(=O)C(C=O)=CC(C)(C)[C@H]2[C@@H]5O)[C@@H]3CC[C@@H]14,Activity,MDA-MB-231 [1],Dose-dependent effect
same,Activity,MDA-MB-231 [3],Dose-dependent effect
same,Activity,MDA-MB-231 [4],Dose-dependent effect
same,Activity,MDA-MB-231 [5],Active
same,Activity,MDA-MB-231 [6],Active
same,Activity,MDA-MB-231 [7],Active
same,Activity,MDA-MB-231 [8],52.25%
same,Activity,MDA-MB-231 [9],36.1%
same,Activity,MDA-MB-231 [10],11.2%
same,Activity,MDA-MB-231 [11],0.45%
same,Activity,MDA-MB-231 [12],69.55%
same,Activity,MDA-MB-231 [13],10.95%
same,Activity,MDA-MB-231 [14],19.25%
same,Activity,MDA-MB-231 [15],0.25%
same,Activity,MDA-MB-231 [16],84.95%
same,Activity,MDA-MB-231 [17],3.15%
same,Activity,MDA-MB-231 [18],11.7%
same,inhibition,MDA-MB-231 [19],Active
same,pIC50,MDA-MB-231 [20],5.46
same,pIC50,MCF7,5.89
same,Activity,MDA-MB-231 [21],0.2%
same,pIC50,cells,5.18
same,pIC50,HMEC,5.35
C=C1C(=O)[C@@]23C(=O)[C@@H](O)[C@@H]4C(C)(C)[C@@H]5OC[C@]4(C(=O)/C5=C\O)[C@@H]2CC[C@@H]1[C@H]3O,pIC50,MDA-MB-231 [20],< 4.52
same,pIC50,MCF7,< 4.52
C=C1C(=O)[C@@]23C(=O)[C@@H](O)[C@@H]4C(C)(C)[C@@H]5OC[C@]4(C(=O)/C5=C/OC)[C@@H]2CC[C@@H]1[C@H]3O,pIC50,MDA-MB-231 [20],< 4.52
same,pIC50,MCF7,4.99
C=C1C(=O)[C@]23[C@H](O)[C@H]1CC[C@H]2[C@]12C=CC(=O)C(C)(C)[C@H]1[C@H](O)[C@@]3(O)OC2,pIC50,MDA-MB-231 [20],5.03
same,pIC50,MCF7,5.46
same,pIC50,HMEC,5.00
C=C1C(=O)[C@]23[C@H](O)[C@H]1CC[C@H]2[C@@]12CO[C@]3(O)[C@@H](O)[C@@H]1C(C)(C)C=CC2=O,pIC50,MDA-MB-231 [20],5.65
same,pIC50,MCF7,5.88
same,pIC50,cells,5.24
same,pIC50,HMEC,5.31
